Source: ChEMBL document CHEMBL1126642, “N-(1-methyl-5-indolyl)-N'-(3-pyridyl)urea hydrochloride: the first selective 5-HT1C receptor antagonist” (J Med Chem, 1993)

How the values were obtained:
[1] = Selectivity ratio is Ki value of 5-HT2 receptor to that of 5-HT1c receptor
Outline: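 Ratio of Ki at 5-HT2 ([3H]ketanserin, rat frontal cortex) to Ki at 5-HT1C ([3H]mesulergine, rat clone in 293 cells). Each Ki is a mean of n = 3 determinations.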

[2] = target: T1, 5-hydroxytryptamine receptor 2C (Rattus norvegicus) (UniProt P08909); assay: Binding affinity towards rat 5-hydroxytryptamine 1C receptor using [3H]mesulergine as radioligand expressed in 293 cells; assay type: cell-based; settings: HEK293
T1 sequence (whole entry): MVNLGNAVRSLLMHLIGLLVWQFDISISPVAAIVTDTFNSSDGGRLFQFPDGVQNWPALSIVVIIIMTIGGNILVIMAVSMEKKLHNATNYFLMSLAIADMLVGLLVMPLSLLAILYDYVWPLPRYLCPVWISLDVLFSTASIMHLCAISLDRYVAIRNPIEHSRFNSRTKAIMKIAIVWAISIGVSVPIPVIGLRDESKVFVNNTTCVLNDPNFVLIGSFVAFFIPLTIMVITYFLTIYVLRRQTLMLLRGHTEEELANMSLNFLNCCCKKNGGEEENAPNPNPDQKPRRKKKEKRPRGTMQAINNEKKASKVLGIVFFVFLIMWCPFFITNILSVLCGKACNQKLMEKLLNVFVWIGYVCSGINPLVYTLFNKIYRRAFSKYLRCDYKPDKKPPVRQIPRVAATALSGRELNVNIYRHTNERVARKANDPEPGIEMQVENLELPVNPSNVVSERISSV
Outline: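 Cloned rat 5-HT1C receptor expressed in 293 cells, labelled with [3H]mesulergine. Values are means ± SEM of n = 3 determinations.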

| Selectivity [1] | pK1 [2] | Compound |
| --- | --- | --- |
| > 19 | 6.49 | Cn1ccc2c(NC(=O)Nc3ccccn3)cccc21 |
| – | < 5.3 | Cn1ccc2cccc(NC(=O)Nc3ccccc3)c21 |
| 45 | 7.18 | Cn1ccc2c(NC(=O)Nc3ccncc3)cccc21 |
